According to publication PMC3064895 (Cancer Chemotherapy and Pharmacology, 2010):
“And” between values parts separate entries of the source, which are not always exact repeats. Equal values may be shown once.

Assays:
Assay type in all cases: in vivo, patients with advanced cancer
[1] = Safety: adverse events by NCI-CTCAE v3.0
Summary of the method: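 Patients with advanced cancer took the oral kinase inhibitor at 400 mg bid, continuously, in 28-day cycles. Safety, including laboratory tests, was checked at screening, at baseline and on day 1 of each cycle. Treatment-emergent AEs were graded by NCI-CTCAE v3.0 for incidence, severity, seriousness and drug relationship, and summarized descriptively for all patients with ≥1 dose.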

[2] = Supine blood pressure and heart rate; conditions: for Mean (SD) maximal change from baseline in supine HR / Mean (SD) maximal change from baseline in supine diastolic BP / Mean (SD) maximal change from baseline in supine systolic BP: over 12-h period; for Mean increase from baseline in diastolic BP, individual patient / Mean increase from baseline in systolic BP, individual patient: patient with confirmed PR
[3] = QT/QTc interval on 12-lead Holter ECG
Efficacy: tumor response = test: Efficacy: tumor response
Summary of the method: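 Adults with advanced cancer took the oral multitargeted kinase inhibitor at 400 mg bid, continuously, in 28-day cycles until progression or intolerance. Tumors were measured at screening and every 2 cycles and assessed locally by RECIST. Patients with ≥1 dose were included; patients were evaluable if radiologically re-evaluated or if they stopped for death or progression before re-evaluation. Descriptive statistics were used, with Kaplan–Meier for PFS.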

[4] = 2 h post-dose, Day 1 of cycle 2
[5] = 4 h post-dose, Day 1 of cycle 2
[6] = 6 h post-dose, Day 1 of cycle 2
[7] = 8 h post-dose, Day 1 of cycle 2
[8] = 12 h post-dose, Day 1 of cycle 2
[9] = at t max, Day 1 of cycle 2, listed as Sorafenib
[10] = Day 1 of cycle 2, listed as Sorafenib
[11] = over 12-h period, Day 1 of cycle 2
[12] = over 12-h period, Day 1 of cycle 2, listed as Sorafenib

CNC(=O)c1cc(Oc2ccc(NC(=O)Nc3ccc(Cl)c(C(F)(F)F)c3)cc2)ccn1 [sorafenib]
Sensory neuropathy, drug-related, Grade ≥3 ([1]; N = 53): 0 (0) n (%) | Sensory neuropathy, drug-related, all grades ([1]; N = 53): 7 (13) n (%) | Any drug-related adverse event, Grade ≥3 ([1]; N = 53, sorafenib 400 mg bid): 16 n (%) and 16 (30) n (%) | Any drug-related adverse event, all grades ([1]; N = 53, sorafenib 400 mg bid): 43 n (%) and 43 (81) n (%) | Deaths during the study or within 30 days of the last dose ([1]; all secondary to disease progression, considered unrelated to study drug): Seven | Discontinuations because of drug-related AEs ([1]; of the patients discontinued because of AEs): 3 patients | Mean (SD) change from baseline in supine HR [2, 4]: −5.4 (9.2) bpm | Mean (SD) change from baseline in supine HR ([2]; 2 h post-dose, Day 1 of cycle 5): −0.03 (7.1) bpm | Mean (SD) change from baseline in supine HR [2, 5]: −4.0 (8.8) bpm | Mean (SD) change from baseline in supine HR ([2]; 4 h post-dose, Day 1 of cycle 5): 0.1 (9.2) bpm | Mean (SD) change from baseline in supine HR [2, 6]: −6.0 bpm | Mean (SD) change from baseline in supine HR ([2]; 6 h post-dose, Day 1 of cycle 2, listed as Sorafenib): −6.0 (8.9) bpm | Mean (SD) change from baseline in supine HR ([2]; 6 h post-dose, Day 1 of cycle 5): 0 (8.7) bpm | Mean (SD) change from baseline in supine HR [2, 7]: −4.2 (11.3) bpm | Mean (SD) change from baseline in supine HR ([2]; 8 h post-dose, Day 1 of cycle 5): 0.7 (8.6) bpm | Mean (SD) change from baseline in supine HR [2, 8]: −5.8 (13.3) bpm | Mean (SD) change from baseline in supine HR ([2]; 12 h post-dose, Day 1 of cycle 5): 1.6 (10.0) bpm | Patients with BP ≥150/90 mm Hg at t max ([2]; Day 1 of cycle 5, sorafenib 400 mg bid): 2 n (%) | Mean (SD) change from baseline in supine HR ([2]; Pre-dose, Day 1 of cycle 2): −4.4 (8.1) bpm | Mean (SD) change from baseline in supine HR ([2]; Pre-dose, Day 1 of cycle 5): −2.9 (10.0) bpm | Patients who exceeded 150/90 mm Hg (both systolic and diastolic) ([2]; after 1 cycle): Four | Patients who exceeded a systolic reading of 150 mm Hg only ([2]; after 1 cycle): 4 patients | Patients with a diastolic reading surpassing 90 mm Hg only ([2]; after 1 cycle): 2 patients | Patients who had become hypertensive ([2]; after 1 cycle (6% at baseline)): Thirty-two | Increase in both systolic and diastolic BP at t max ([2]; after both 1 and 4 cycles): 11–12 mm Hg | Patients hypertensive ([2]; at cycle 4): 13% | Mean (SD) change from baseline in supine HR ([2]; at t max, Day 1 of cycle 2): −6.6 bpm | Mean (SD) change from baseline in supine HR [2, 9]: −6.6 (10.6) bpm | Mean (SD) change from baseline in supine HR ([2]; at t max, Day 1 of cycle 5): −3.3 bpm | Mean (SD) change from baseline in supine HR ([2]; at t max, Day 1 of cycle 5, listed as Sorafenib): −3.3 (7.3) bpm | Patients who started receiving antihypertensive medications during treatment ([2]; during treatment with sorafenib): Three | Mean (SD) maximal change from baseline in supine HR ([2]; Day 1 of cycle 2): 2.9 (±8.2) bpm | Mean (SD) maximal change from baseline in supine diastolic BP ([2]; Day 1 of cycle 2): 19.8 (±9.0) mm Hg | Mean (SD) maximal change from baseline in supine systolic BP ([2]; Day 1 of cycle 2): 27.7 (±18.5) mm Hg | Mean (SD) maximal change from baseline in supine HR [2, 10]: 2.9 (8.2) bpm | Mean (SD) maximal change from baseline in supine diastolic BP [2, 10]: 19.8 (9.0) mm Hg | Mean (SD) maximal change from baseline in supine systolic BP [2, 10]: 27.7 (18.5) mm Hg | Mean (SD) maximal change from baseline in supine HR ([2]; Day 1 of cycle 5): 8.3 (±6.8) bpm | Mean (SD) maximal change from baseline in supine diastolic BP ([2]; Day 1 of cycle 5): 22.0 (11.2) mm Hg | Mean (SD) maximal change from baseline in supine systolic BP ([2]; Day 1 of cycle 5): 24.8 (14.4) mm Hg | Mean (SD) maximal change from baseline in supine HR ([2]; Day 1 of cycle 5, listed as Sorafenib): 8.3 (6.8) bpm | Mean increase from baseline in diastolic BP, individual patient ([2]; after 1 cycle): 31.0 mm Hg | Mean increase from baseline in systolic BP, individual patient ([2]; after 1 cycle): 44.5 mm Hg | Mean increase from baseline in diastolic BP, individual patient ([2]; after 4 cycles): 40.8 mm Hg | Mean increase from baseline in systolic BP, individual patient ([2]; after 4 cycles): 29.3 mm Hg | Mean (SD) change from baseline in QTcB [3, 4]: 0.5 (18.0) ms | Mean (SD) change from baseline in QTcB [3, 5]: 2.0 (20.2) ms | Mean (SD) change from baseline in QTcB [3, 6]: 1.6 (17.3) ms | Mean (SD) change from baseline in QTcB [3, 7]: 0.2 (16.1) ms | Mean (SD) change from baseline in QTcB [3, 8]: 2.9 (17.2) ms | Mean (SD) change from baseline in QTcB ([3]; Pre-dose, Day 1 of cycle 2): 1.1 (18.3) ms | Patients with a QTcB or QTcF value >500 ms ([3]; at any time during the study): No patient | Mean (SD) change from baseline in QTcB ([3]; at t max, Day 1 of cycle 2): 4.2 ms and 4 ms | Mean (SD) change from baseline in QTcB [3, 9]: 4.2 (19.2) ms | Patients with a ≥60-ms change from baseline in QTcB or QTcF ([3]; during the study): no patient | Mean (SD) maximal change from baseline in QT [3, 11]: 32.9 (24.1) ms | Mean (SD) maximal change from baseline in QTcB [3, 11]: 16.4 ms and 16 ms | Mean (SD) maximal change from baseline in QTcF [3, 11]: 19.8 ms and 20 ms | Mean (SD) maximal change from baseline in QTcB [3, 12]: 16.4 (15.3) ms | Mean (SD) maximal change from baseline in QTcF [3, 12]: 19.8 (14.4) ms | Mean increases from baseline by time point, QTcB (range) ([3]; over 12 h, after 1 cycle): 0.2 to 2.9 ms | Mean increases from baseline by time point, QTcF (range) ([3]; over 12 h, after 1 cycle): 4.2 to 5.8 ms | QTcF value, individual patient ([3]; patient with maximum prolongation, after 1 cycle, baseline 396.7 ms): 446.3 ms | PD as best response (Efficacy: tumor response; 48 patients evaluable for tumor response, RECIST): 27% | Patients alive (censored) at time of analysis (Efficacy: tumor response; ITT population (n = 53)): 87% | Patients who had died by the time of analysis (Efficacy: tumor response; ITT population (n = 53)): 13% | Median PFS (Efficacy: tumor response; ITT population (n = 53), 95% CI 2.8–6.4 months): 4.1 months | Median overall survival (Efficacy: tumor response; ITT population (n = 53), censored data): not estimable
